Key:
[1] = molecular target: reverse transcriptase from HIV-1 (Human immunodeficiency virus type 1 group M subtype B, UniProt P04585); assay: Single point assay of HIV-RT activity; type: biochemical; settings: mono-intercalators
telomerase = telomerase (Homo sapiens, UniProt O14746); assay: Telomerase inhibition assay using partially purified telomerase; type: biochemical
Summary of the method: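 Partially purified telomerase, prepared by an adapted published procedure, used instead of the crude HeLa cell homogenate of the standard assay to limit extra nucleic acids that could bind bis-intercalators in the mix; IC50 from inhibition curves, with error values reported.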

Chain of telomerase (O14746 whole entry): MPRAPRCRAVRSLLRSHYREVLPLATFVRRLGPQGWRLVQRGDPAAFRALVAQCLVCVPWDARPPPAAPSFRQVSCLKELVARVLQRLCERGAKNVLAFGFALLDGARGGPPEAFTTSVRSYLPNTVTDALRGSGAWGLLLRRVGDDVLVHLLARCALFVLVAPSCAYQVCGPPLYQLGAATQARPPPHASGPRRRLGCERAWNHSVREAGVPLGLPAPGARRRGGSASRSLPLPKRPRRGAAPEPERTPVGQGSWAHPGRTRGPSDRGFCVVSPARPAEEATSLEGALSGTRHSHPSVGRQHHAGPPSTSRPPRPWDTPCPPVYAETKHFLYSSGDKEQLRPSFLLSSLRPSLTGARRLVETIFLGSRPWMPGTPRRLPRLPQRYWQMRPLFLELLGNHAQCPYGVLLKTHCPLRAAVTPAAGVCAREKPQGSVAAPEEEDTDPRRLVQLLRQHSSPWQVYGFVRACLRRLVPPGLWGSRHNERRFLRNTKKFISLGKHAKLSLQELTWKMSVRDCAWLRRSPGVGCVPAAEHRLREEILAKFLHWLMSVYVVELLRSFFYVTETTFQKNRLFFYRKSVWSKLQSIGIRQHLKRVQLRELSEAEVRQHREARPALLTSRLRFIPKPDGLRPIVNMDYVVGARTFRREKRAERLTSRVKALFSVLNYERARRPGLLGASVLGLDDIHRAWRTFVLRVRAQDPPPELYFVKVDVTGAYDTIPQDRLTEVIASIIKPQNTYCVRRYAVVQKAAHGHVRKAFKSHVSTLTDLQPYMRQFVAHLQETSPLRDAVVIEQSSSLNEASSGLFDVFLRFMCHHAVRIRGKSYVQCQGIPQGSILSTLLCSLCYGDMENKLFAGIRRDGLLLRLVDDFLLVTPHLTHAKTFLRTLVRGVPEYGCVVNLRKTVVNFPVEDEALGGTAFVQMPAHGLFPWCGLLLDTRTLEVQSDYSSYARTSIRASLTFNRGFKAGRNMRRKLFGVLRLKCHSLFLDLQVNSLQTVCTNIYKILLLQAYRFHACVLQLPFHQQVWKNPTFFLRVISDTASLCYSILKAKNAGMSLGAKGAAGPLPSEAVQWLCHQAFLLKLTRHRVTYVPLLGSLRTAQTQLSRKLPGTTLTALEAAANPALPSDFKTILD
Chain of telomerase (O60832 whole entry partner): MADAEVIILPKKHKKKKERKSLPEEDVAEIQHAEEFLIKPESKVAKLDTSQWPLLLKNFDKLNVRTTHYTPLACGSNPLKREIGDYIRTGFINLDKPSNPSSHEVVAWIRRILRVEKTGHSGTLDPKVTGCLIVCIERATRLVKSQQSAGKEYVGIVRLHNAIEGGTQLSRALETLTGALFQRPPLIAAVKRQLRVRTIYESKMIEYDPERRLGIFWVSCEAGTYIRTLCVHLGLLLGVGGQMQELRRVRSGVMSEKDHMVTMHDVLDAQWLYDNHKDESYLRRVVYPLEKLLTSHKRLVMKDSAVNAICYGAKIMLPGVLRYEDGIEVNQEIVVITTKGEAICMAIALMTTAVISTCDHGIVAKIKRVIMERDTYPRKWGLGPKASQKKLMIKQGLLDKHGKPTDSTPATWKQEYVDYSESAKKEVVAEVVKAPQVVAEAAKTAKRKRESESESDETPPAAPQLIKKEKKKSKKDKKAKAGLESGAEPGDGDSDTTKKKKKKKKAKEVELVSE
Chain of telomerase (Q9NPE3 whole entry partner): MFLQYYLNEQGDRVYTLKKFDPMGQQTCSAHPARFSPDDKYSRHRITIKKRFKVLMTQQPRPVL
Chain of telomerase (Q9NX24 whole entry partner): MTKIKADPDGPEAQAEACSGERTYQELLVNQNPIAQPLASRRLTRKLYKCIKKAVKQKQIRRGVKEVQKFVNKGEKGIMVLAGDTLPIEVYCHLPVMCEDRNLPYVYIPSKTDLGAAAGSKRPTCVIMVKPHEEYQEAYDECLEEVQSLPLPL
Chain of telomerase (Q9NY12 whole entry partner): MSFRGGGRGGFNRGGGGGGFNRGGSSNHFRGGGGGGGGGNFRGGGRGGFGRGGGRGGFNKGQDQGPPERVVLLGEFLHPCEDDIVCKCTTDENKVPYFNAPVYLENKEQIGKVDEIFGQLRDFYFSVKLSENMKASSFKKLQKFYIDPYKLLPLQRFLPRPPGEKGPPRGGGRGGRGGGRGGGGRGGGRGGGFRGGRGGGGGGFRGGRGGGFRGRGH
Chain of telomerase (Q9BUR4 whole entry partner): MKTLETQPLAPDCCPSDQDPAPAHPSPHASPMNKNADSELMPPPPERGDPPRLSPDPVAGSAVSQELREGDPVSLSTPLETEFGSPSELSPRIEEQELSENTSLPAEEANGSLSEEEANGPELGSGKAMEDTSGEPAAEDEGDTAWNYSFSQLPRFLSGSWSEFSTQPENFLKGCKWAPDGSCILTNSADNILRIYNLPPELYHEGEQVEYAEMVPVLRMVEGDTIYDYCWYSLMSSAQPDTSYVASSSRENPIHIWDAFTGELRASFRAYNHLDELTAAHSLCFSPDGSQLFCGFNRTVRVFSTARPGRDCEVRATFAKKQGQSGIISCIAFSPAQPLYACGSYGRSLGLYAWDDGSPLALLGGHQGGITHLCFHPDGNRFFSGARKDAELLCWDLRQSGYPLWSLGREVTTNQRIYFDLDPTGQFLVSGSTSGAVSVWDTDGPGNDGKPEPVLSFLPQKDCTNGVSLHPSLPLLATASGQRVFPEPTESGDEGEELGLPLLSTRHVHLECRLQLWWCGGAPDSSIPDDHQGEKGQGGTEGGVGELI

Structure (SMILES)	IC50 estimates against reverse transcriptase [1]	IC50 (telomerase)
O=C(O)c1c2ccccc2nc2ccccc12 [9-Acridine carboxylic acid]	No inhibition observed	
COc1ccc2nc3cc(Cl)ccc3c(N)c2c1 [9-Amino-6-Chloro-2-Methoxy acridine]	No inhibition observed	
O=C(O)c1ccc2cc3ccccc3cc2c1 [2-Anthracene carboxylic acid]	No inhibition observed	
O=C(O)c1cccc2cc3ccccc3cc12 [1-Anthracene carboxylic acid]	No inhibition observed	
NCCCC[C@H](NC(=O)CCNC(=O)C(N)CN)C(N)=O (some centres unmarked) [compound 1]		103 nM

— PMC3518307 (Bioorganic & medicinal chemistry letters, 2012)
